Assay results reported in ChEMBL document CHEMBL1135768, “Design, synthesis, and SAR of tachykinin antagonists: modulation of balance in NK(1)/NK(2) receptor antagonist activity” (J Med Chem, 2002).

Legend:
[1] = Bioavailability in dog (dose 1-10 uM/kg i.v.); assay type: ADME, organism-based, Canis lupus familiaris; settings: in vivo, iv
In short: (§1)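 Compound given to rat (n = 3) or dog (n = 1) by iv bolus at 1–10 μmol/kg, or orally at 10–100 μmol/kg, as a solution in 75% poly(ethylene glycol) 400 in normal saline.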

[2] = Bioavailability in rat (dose 1-10 uM/kg i.v.); assay type: ADME, organism-based; settings: in vivo, iv; in short: as §1
[3] = target: Substance-P receptor (Cavia porcellus) (UniProt P30547); experiment: Effective dose concentration required for In vivo binding affinity towards Tachykinin receptor 1 after oral administration in presence of agonist ASMSP in guinea pig pulmonary tissue in lung plasma extravation assay; assay type: organism-based
Chain of Substance-P receptor (Cavia porcellus) (P30547 whole entry): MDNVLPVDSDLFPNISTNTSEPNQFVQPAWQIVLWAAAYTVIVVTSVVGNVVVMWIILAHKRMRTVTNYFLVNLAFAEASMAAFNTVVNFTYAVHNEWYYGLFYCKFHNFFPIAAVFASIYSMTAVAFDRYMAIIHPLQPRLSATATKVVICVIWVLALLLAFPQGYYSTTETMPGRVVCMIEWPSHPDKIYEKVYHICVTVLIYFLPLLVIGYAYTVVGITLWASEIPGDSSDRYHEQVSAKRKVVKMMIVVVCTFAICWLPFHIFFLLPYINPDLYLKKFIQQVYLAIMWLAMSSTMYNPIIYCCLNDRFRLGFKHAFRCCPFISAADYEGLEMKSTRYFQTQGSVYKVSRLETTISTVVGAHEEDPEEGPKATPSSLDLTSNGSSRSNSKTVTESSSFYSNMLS
In short: (§2)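 Guinea pig lung plasma extravasation model. Antagonist dosed orally; NK1-selective agonist ASMSP challenge 2 h postdose. Single ED50 calculated from dose response in three to six animals per dose over 4–5 dose levels, doses staggered across several days.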

[4] = target: T1, Substance-K receptor (Oryctolagus cuniculus) (UniProt P79218); experiment: Tested for the binding affinity towards tachykinin receptor 2 (NK2) in rabbit pulmonary artery tissue
T1 sequence (whole entry): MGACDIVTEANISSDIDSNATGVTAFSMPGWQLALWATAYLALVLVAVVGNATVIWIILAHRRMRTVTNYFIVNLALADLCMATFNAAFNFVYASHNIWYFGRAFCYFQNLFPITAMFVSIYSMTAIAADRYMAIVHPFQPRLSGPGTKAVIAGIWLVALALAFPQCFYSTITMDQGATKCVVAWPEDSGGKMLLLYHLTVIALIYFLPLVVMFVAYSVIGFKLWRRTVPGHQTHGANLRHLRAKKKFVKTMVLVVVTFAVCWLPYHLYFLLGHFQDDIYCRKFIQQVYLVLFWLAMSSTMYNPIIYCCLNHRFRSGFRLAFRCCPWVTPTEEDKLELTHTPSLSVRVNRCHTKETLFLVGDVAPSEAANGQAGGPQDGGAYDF

[5] = target: Substance-P receptor (Homo sapiens, UniProt P25103); experiment: Inhibition of binding of [3H]SP to Tachykinin receptor 1 of human tachykinin receptor expressed in mouse erythroleukemia cells; assay type: cell-based
Chain of Substance-P receptor (P25103 whole entry): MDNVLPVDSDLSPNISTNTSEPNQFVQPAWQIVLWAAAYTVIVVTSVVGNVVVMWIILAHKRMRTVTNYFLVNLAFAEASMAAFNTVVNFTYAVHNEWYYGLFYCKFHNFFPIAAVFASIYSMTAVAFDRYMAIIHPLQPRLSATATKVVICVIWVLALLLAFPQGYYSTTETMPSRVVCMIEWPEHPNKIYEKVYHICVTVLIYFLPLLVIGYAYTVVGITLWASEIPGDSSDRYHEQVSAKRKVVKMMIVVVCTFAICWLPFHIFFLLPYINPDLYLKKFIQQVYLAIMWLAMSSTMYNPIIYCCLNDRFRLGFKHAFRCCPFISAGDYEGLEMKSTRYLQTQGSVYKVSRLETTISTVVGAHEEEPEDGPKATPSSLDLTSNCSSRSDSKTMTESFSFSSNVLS

[6] = target: T2, Substance-K receptor (Homo sapiens, UniProt P21452); experiment: Inhibition of binding of [3H]NKA to human Tachykinin receptor 2 (NK2) expressed in mouse erythroleukemia cells; assay type: cell-based
T2 sequence (P21452 whole entry): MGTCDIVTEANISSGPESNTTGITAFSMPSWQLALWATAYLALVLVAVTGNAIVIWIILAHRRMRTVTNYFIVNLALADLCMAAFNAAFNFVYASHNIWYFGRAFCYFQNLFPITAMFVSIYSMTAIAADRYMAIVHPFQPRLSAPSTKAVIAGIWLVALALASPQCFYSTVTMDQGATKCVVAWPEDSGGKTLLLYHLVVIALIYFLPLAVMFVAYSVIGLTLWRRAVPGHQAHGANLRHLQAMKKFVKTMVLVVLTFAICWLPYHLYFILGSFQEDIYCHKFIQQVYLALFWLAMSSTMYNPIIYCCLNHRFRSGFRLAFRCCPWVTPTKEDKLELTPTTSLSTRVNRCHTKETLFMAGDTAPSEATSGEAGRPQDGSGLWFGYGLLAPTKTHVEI

[7] = target: T3, Substance-K receptor (Cavia porcellus) (UniProt Q64077); experiment: Effective dose concentration required for In vivo binding affinity towards Tachykinin receptor 2 (NK2) receptor after oral administration in presence of agonist BANK in guinea pig pulmonary tissue in pulmonary mechanics assay
T3 sequence (whole entry): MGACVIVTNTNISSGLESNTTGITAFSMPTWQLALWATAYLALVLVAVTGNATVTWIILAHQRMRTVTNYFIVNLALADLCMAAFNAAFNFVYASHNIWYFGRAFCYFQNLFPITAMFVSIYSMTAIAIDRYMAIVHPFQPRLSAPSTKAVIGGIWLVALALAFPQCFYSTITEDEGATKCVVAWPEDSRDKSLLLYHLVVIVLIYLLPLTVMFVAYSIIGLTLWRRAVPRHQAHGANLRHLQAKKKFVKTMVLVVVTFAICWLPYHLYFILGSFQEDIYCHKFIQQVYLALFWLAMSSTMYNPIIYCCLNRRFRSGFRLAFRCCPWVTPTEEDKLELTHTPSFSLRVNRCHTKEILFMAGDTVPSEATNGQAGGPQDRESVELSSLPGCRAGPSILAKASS

[8] = target: T4, Neuromedin-K receptor (Homo sapiens, UniProt P29371); experiment: Inhibition of binding of [125I]MPNI to human Tachykinin receptor 3 (NK3) expressed in mouse erythroleukemia cells; assay type: cell-based
T4 sequence (P29371 whole entry): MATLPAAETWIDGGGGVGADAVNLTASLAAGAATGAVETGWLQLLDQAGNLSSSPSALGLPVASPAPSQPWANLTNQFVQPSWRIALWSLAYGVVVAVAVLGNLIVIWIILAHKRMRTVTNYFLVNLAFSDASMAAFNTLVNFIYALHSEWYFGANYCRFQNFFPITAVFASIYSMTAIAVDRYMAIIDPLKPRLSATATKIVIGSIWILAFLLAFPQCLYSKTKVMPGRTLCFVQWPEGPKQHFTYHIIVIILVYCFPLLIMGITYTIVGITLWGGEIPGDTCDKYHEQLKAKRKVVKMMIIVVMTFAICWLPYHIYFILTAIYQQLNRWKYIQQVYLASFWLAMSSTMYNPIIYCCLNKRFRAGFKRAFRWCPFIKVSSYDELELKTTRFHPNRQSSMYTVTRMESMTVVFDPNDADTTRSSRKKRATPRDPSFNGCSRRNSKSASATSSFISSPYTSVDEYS

[9] = target: Substance-P receptor (Cavia porcellus) (UniProt P30547); experiment: In vivo binding affinity towards Tachykinin receptor 1 after oral administration in presence of agonist ASMSP in guinea pig pulmonary tissue in lung plasma extravation assay; assay type: organism-based; in short: as §2
[10] = test system: Substance-P receptor (Oryctolagus cuniculus); experiment: Tested for the binding affinity towards tachykinin receptor 1 (NK1) in rabbit pulmonary artery tissue
[11] = target: Substance-P receptor (Cavia porcellus) (UniProt P30547); experiment: In vivo potency as dose ratio (ED50 ratio for Tachykinin receptor 1 in presence and absence of antagonist) in guinea pig PMM after oral administration at a dose 30 uM/Kg
[12] = target: T3, Substance-K receptor (Cavia porcellus); experiment: In vivo potency as dose ratio (ED50 ratio for Tachykinin receptor 2 (NK2) in presence and absence of antagonist) in guinea pig PMM after oral administration at a dose 30 uM/Kg
[13] = target: Substance-P receptor (Cavia porcellus) (UniProt P30547); experiment: In vivo potency as dose ratio (ED50 ratio for Tachykinin receptor 1 in presence and absence of antagonist) in guinea pig PMM after intravenous administration at a dose 10 uM/Kg
[14] = target: T3, Substance-K receptor (Cavia porcellus); experiment: In vivo potency as dose ratio (ED50 ratio for Tachykinin receptor 2 (NK2) in presence and absence of antagonist) in guinea pig PMM after intravenous administration at a dose 10 uM/Kg
[15] = target: T3, Substance-K receptor (Cavia porcellus); experiment: In vivo binding affinity towards Tachykinin receptor 2 (NK2) receptor after oral administration in presence of agonist BANK in guinea pig pulmonary tissue in pulmonary mechanics assay
[16] = target: T2, Substance-K receptor; experiment: Inhibition of binding of [3H]NKA to human Tachykinin receptor 2 (NK2) in mouse erythroleukemia cells
[17] = target: T3, Substance-K receptor (Cavia porcellus); experiment: In vivo binding affinity towards Tachykinin receptor 2 (NK2) after oral administration in presence of agonist BANK in guinea pig pulmonary tissue in pulmonary mechanics assay

bioavailability [1] [%] | bioavailability [2] [%] | ED50 [3] [µmol/kg] | pKB [4] | Ki [5] [pM] | Ki [6] [pM] | ED50 [7] [µmol/kg] | Ki [8] [pM] | ED50 [9] [µmol/kg] | pKB [10] | dose ratio [11] | dose ratio [12] | dose ratio [13] | dose ratio [14] | ED50 [15] [µmol/kg] | Ki [16] [pM] | ED50 [17] [µmol/kg] | Structure (SMILES)
18 | 9 | 0.6 | 8.26 | 120 | 640 | 13 |  |  |  |  |  |  |  |  |  |  | CN(C[C@@H](CCN1CCC(c2ccccc2[S@+](C)[O-])CC1)c1ccc(Cl)c(Cl)c1)C(=O)c1cc(C#N)cc2ccccc12
 |  |  | 8.2 | 270 | 35000 |  | 9400 | 0.5 | 8.7 | 50 | 49 | 384 | 155 | 9.3 |  |  | CNC(=O)C1(N2CCCCC2=O)CCN(CC[C@H](CN(C)C(=O)c2c(OC)c(C#N)cc3ccccc23)c2ccc(Cl)c(Cl)c2)CC1
18 | 7 |  | 8.7 | 140 |  |  | 39000 | 1 |  |  |  |  |  |  | 340 | 3 | COc1ccc(C2CCN(CC[C@H](CN(C)C(=O)c3cc(C#N)cc4ccccc34)c3ccc(Cl)c(Cl)c3)CC2)c([S@+](C)[O-])c1
